Laboratory results reported in ChEMBL document CHEMBL1138692 (Bioorg Med Chem Lett, 2004).

Key:
MT4 [1] = experiment: Antiviral activity against PI resistant virus EP13 was determined in MT-4 cell line; format: functional, cell-based; settings: Homo sapiens
Method in brief: (§1)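 Antiviral IC50 measured in MT4 cells infected with the named HIV strain: wild-type HXB2, or the multi-PI-resistant EP13 or D545701.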

[2] = target: Human immunodeficiency virus type 1 protease (Human immunodeficiency virus 1, UniProt Q72874); experiment: Inhibition of HIV-1 Protease activity
MT4 [3] = experiment: Antiviral activity against PI resistant virus D545701 was determined in MT-4 cell line; format: functional, cell-based; settings: Homo sapiens; method in brief: as §1
MT4 [4] = experiment: Antiviral activity against wild-type HIV virus (HXB2) was determined in MT-4 cell line; format: functional, cell-based; settings: Homo sapiens; method in brief: as §1
MT4 [5] = experiment: Antiviral activity against wild-type HIV virus (HXB2) in MT-4 cell line; format: functional, cell-based; settings: Homo sapiens; method in brief: as §1
MT4 [6] = experiment: Antiviral activity against PI resistant virus EP13 in MT-4 cell line; format: functional, cell-based; settings: Homo sapiens; method in brief: as §1
MT4 [7] = experiment: Antiviral activity against PI resistant virus D545701 in MT-4 cell line; format: functional, cell-based; settings: Homo sapiens; method in brief: as §1
[8] = Half life period in rat; format: ADME, organism-based; settings: in vivo
[9] = Oral bioavailability in rat; format: ADME, organism-based; settings: in vivo

CC(C)CN(C[C@@H](O)[C@H](Cc1ccccc1)NC(=O)O[C@H]1CCOC1)S(=O)(=O)c1ccc(N)cc1
IC50 (MT4 [1]): 440 nM | Ki [2]: 57 pM | IC50 (MT4 [3]): > 1000 nM | IC50 (MT4 [4]): 130 nM

COC(=O)NCCCCCC(C)(C)CN(C[C@@H](O)[C@H](Cc1ccccc1)NC(=O)O[C@H]1CO[C@H]2OCC[C@H]21)S(=O)(=O)c1ccc2c(c1)OCO2
IC50 (MT4 [1]): 46 nM | Ki [2]: 0.12 pM | IC50 (MT4 [3]): 65 nM | IC50 (MT4 [4]): 5.5 nM

COC(=O)NCCCC(C)(C)CN(C[C@@H](O)[C@H](Cc1ccccc1)NC(=O)O[C@H]1CO[C@H]2OCC[C@H]21)S(=O)(=O)c1cccc(N)c1
IC50 (MT4 [1]): 36 nM | Ki [2]: 0.21 pM | IC50 (MT4 [3]): 100 nM | IC50 (MT4 [4]): 18 nM

COC(=O)NCCCC(C)(C)CN(C[C@@H](O)[C@H](Cc1ccccc1)NC(=O)O[C@H]1CO[C@H]2OCC[C@H]21)S(=O)(=O)c1ccc2c(c1)OCO2
IC50 (MT4 [1]): 38 nM | Ki [2]: 0.52 pM | IC50 (MT4 [3]): 66 nM | IC50 (MT4 [4]): 4.7 nM

CC(C)(CCCN)CN(C[C@@H](O)[C@H](Cc1ccccc1)NC(=O)O[C@H]1CO[C@H]2OCC[C@H]21)S(=O)(=O)c1ccc2c(c1)OCO2
IC50 (MT4 [5]): 370 nM | IC50 (MT4 [6]): 540 nM | IC50 (MT4 [7]): 730 nM

CC(=O)NCCCC(C)(C)CN(C[C@@H](O)[C@H](Cc1ccccc1)NC(=O)O[C@H]1CO[C@H]2OCC[C@H]21)S(=O)(=O)c1ccc2c(c1)OCO2
IC50 (MT4 [1]): 30 nM | IC50 (MT4 [3]): 120 nM | IC50 (MT4 [4]): 23 nM

CNC(=O)NCCCC(C)(C)CN(C[C@@H](O)[C@H](Cc1ccccc1)NC(=O)O[C@H]1CO[C@H]2OCC[C@H]21)S(=O)(=O)c1ccc2c(c1)OCO2
IC50 (MT4 [1]): 110 nM | IC50 (MT4 [3]): 200 nM | IC50 (MT4 [4]): 38 nM

CC(C)(CCCNS(C)(=O)=O)CN(C[C@@H](O)[C@H](Cc1ccccc1)NC(=O)O[C@H]1CO[C@H]2OCC[C@H]21)S(=O)(=O)c1ccc2c(c1)OCO2
IC50 (MT4 [1]): 47 nM | IC50 (MT4 [3]): 150 nM | IC50 (MT4 [4]): 33 nM

COC(=O)NCCC(C)(C)CN(C[C@@H](O)[C@H](Cc1ccccc1)NC(=O)O[C@H]1CO[C@H]2OCC[C@H]21)S(=O)(=O)c1ccc2c(c1)OCO2
IC50 (MT4 [1]): 22 nM | Ki [2]: 0.16 pM | IC50 (MT4 [3]): 40 nM | IC50 (MT4 [4]): 1.4 nM

COC(=O)NCCCCC(C)(C)CN(C[C@@H](O)[C@H](Cc1ccccc1)NC(=O)O[C@H]1CO[C@H]2OCC[C@H]21)S(=O)(=O)c1ccc2c(c1)OCO2
half-life [8]: 78 min | bioavailability [9]: 20% | IC50 (MT4 [1]): 15 nM | IC50 (MT4 [3]): 9.2 nM | IC50 (MT4 [4]): 1.6 nM

COC(=O)NCCCC(C)(C)CN(C[C@@H](O)[C@H](Cc1ccccc1)NC(=O)O[C@H]1CO[C@H]2OCC[C@H]21)S(=O)(=O)c1ccc(N)cc1
IC50 (MT4 [5]): 31 nM | IC50 (MT4 [6]): 46 nM | IC50 (MT4 [7]): 95 nM | Ki [2]: 0.26 pM

CC(C)(C)NC(=O)[C@@H]1CN(Cc2cccnc2)CCN1C[C@@H](O)C[C@@H](Cc1ccccc1)C(=O)N[C@H]1c2ccccc2C[C@H]1O
IC50 (MT4 [1]): 330 nM | IC50 (MT4 [3]): 440 nM | IC50 (MT4 [4]): 50 nM

Cc1c(O)cccc1C(=O)N[C@@H](CSc1ccccc1)[C@H](O)CN1C[C@H]2CCCC[C@H]2C[C@H]1C(=O)NC(C)(C)C
IC50 (MT4 [1]): 450 nM | IC50 (MT4 [3]): > 1000 nM | IC50 (MT4 [4]): 320 nM
